From PubChem BioAssay
UCH37 DUB inh = inhibitors of human UCH37 deubiquitinase, primary screen, biochemical, Ub-AMC cleavage, fluorescence; Ubiquitin carboxyl-terminal hydrolase isozyme L5 (Homo sapiens), Q9Y5K5; purified proteasome/UCH37; inhibition, % (test concentration not listed); actives 0.33% (n = 330,000); AID 588478, 2011;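 active means mean inhibition over replicate wells above about 20%, limit read from the data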
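system = Proteasome-associated human UCH37 deubiquitinase | amount = 0.15 nM proteasome as dispensed | medium = pH 7.4 Tris-HCl (50 mM) with ovalbumin, ATP-MgCl2, DTT | incubation = 30 min preincubation with enzyme, 25 min cleavage at room temperature | detection = AMC fluorescence 355/460 nm | read-out basis = percent inhibition | controls = no-proteasome and no-compound wells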
MEKK2wt PB1 HTS = modulators of MEK5 binding to wildtype MEKK2, primary screen, biochemical, multiplex bead flow cytometry, Alexa488-MEK5 | actives 1.1% (n = 290,000) | binding response (% of control), % at 10 µM | AID 1531, 2009 | Alexa488-MEK5 binding to MEKK2 WT; actives lie on both sides; in the data active means binding response below about 67% or above about 130%
MEKK3 PB1 HTS = modulators of MEKK3-MEK5 PB1 binding, primary screen, biochemical, wildtype MEKK3, multiplex bead flow cytometry, Alexa488-MEK5. Mitogen-activated protein kinase kinase kinase 3 (Homo sapiens), Q99759. bead-based flow cytometry, Alexa488-MEK5 binding to MEKK3; actives lie on both sides; 0 = blocked by unlabeled MEK5, 100 = vehicle. binding response (% of control), % at 10 µM. actives 1.4% (n = 290,000);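 active means binding response more than 3 SD above or below the average of its plate-row segment, actives on both sides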;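 further: Alexa488 bead fluorescence after subtracting the streptavidin-only scavenger bead signal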
Target sequence (Q99759 whole entry, looked up): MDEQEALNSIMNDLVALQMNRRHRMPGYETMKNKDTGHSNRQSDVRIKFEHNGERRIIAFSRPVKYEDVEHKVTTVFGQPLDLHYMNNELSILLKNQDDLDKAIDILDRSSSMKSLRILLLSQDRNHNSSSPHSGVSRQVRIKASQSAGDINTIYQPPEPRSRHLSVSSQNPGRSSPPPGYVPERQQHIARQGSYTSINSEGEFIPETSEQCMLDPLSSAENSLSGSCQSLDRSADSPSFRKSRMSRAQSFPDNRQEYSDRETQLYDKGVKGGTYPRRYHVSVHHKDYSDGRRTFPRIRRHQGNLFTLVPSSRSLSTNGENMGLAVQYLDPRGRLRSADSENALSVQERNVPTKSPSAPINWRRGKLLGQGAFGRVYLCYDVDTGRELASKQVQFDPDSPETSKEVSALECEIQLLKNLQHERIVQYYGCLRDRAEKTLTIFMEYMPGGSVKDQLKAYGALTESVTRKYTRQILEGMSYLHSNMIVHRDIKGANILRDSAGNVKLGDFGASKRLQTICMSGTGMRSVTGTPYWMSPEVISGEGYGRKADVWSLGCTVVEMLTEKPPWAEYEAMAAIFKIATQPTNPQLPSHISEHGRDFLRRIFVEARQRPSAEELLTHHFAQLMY
Apaf1 inhib = inhibitors of human Apaf-1 apoptosome, primary screen, biochemical, DEVD-Rh110 fluorescence, uHTS; reconstituted apoptosome caspase-3 activity; actives 0.71% (n = 330,000); Apoptotic protease-activating factor 1 (Homo sapiens), O14727; inhibition, % at 20 µM; active means inhibition of at least 40% at 20 µM
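Material: reconstituted apoptosome with Apaf-1, cytochrome c, caspase-9, procaspase-3, dATP; medium: pH 7.5 Hepes buffer with CHAPS, BSA, DTT; also added: cytochrome c and DEVD-Rh110 substrate; timing: 30 min plus 50 min, RT; signal: Rh110 fluorescence intensity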
MEKK2mut PB1 HTS = MEK5 binding signal on mutant MEKK2 PB1, primary screen, biochemical, multiplex bead flow cytometry, Alexa488-MEK5 | Alexa488-MEK5 binding to MEKK2 mutant | percent response, % at 10 µM | actives 0.35% (n = 290,000) | AID 1530, 2009; in the data active means percent response above about 24%, passing the limit was not always enough
UBC13 polyUb = UBC13 polyubiquitin chain formation inhibitors, primary screen, biochemical, TR-FRET, uHTS; actives 0.47% (n = 330,000); inhibition, % at 20 µM; Ubiquitin-conjugating enzyme E2 N (Homo sapiens), P61088; in the data active means inhibition above about 45%, passing the limit was not always enough
MEKK2wt confirm = modulators of MEK5 binding to wildtype MEKK2, confirmation, biochemical, single concentration, multiplex bead flow cytometry | Alexa488-MEK5 binding to MEKK2 WT; actives lie on both sides | AID 1892, 2009 | binding response (% of control), % at 10 µM | actives 2.4% (n = 5,900) | shares compounds with MEKK3 PB1 HTS; in the data active means binding response below about 16% or above about 210%; inactive means in between
MEKK2mut confirm = mutant MEKK2 PB1-MEK5 binding signal retest – biochemical, single concentration, multiplex bead flow cytometry, confirmation; shares compounds with MEKK3 PB1 HTS; Alexa488-MEK5 binding to MEKK2 mutant; percent response, % at 10 µM; actives 2% (n = 5,900); AID 1893, 2009; in the data active means percent response mostly above about 71%, no sharp cut-off; inactive means mostly below about 38%;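 further: higher means compound restores mutant binding toward wildtype level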
MEKK3 confirm = MEKK3 wild-type PB1 binding to MEK5, inhibitors, confirmation, biochemical, bead multiplex flow cytometry, single concentration, wildtype. Alexa488-MEK5 binding to MEKK3; hits give low values. actives 1.8% (n = 5,900). AID 1894, 2009. binding response (% of control), % at 10 µM. shares compounds with MEKK3 PB1 HTS;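 active means binding response below 72% of control, or above a set upper limit, though filed actives all read lower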
Numbers stand for hits; n = inactive; x = no result shown; [ ] = dose if it differs, or a comment. Hits are enriched below; roughly 3% of the tested compounds scored in any of these assays.

SMILES	UCH37 DUB inh	MEKK2wt PB1 HTS	MEKK3 PB1 HTS	Apaf1 inhib	MEKK2mut PB1 HTS	UBC13 polyUb	MEKK2wt confirm	MEKK2mut confirm	MEKK3 confirm
O=C(CCNC(=O)c1ccccc1Cl)NCCCSc1ccccc1	n	x	x	n	x	n	x	x	x
Cc1ccc2[nH]c(C)c(/C=N/Nc3nc4ccccc4s3)c2c1	x	138.0	n	n	n	n	n	n	n
O=C(NC(=S)N1CCN(Cc2ccccc2)CC1)c1cccnc1	n	n	n	n	n	n	x	x	x
COC(=O)C1=NN(c2ccc(Cl)cc2)C2C(=O)N(c3ccccc3OC)C(=O)C12 (centres undefined)	n	n	143	n	n	n	n	n	n
CCCC(=O)N1N=C(c2ccccc2)CC1c1cn(C)c2ccccc12 (centres undefined)	n	n	134	n	n	n	n	n	n
Cc1cccc(C2c3[nH]c4ccccc4c3CCN2C(=O)c2noc3c2CCCC3)n1 (centres undefined)	n	n	n	n	n	n	x	x	x
COc1ccc(C=NNc2cc(C)nc3ccc(OC)cc23)c(OC)c1	n	x	x	x	x	x	x	x	x
Cc1cccc(-c2cc3nc4c(c(NCc5ccco5)n3n2)CCCC4)c1	n	136	n	n	n	n	n	n	n
C/C(C=NNC(=O)c1cc(-c2ccc(C)o2)[nH]n1)=C\c1ccccc1	n	x	x	x	x	x	x	x	x
COc1ccc(OCCC(=O)OCC(=O)NCc2ccccc2)cc1	n	n	n	n	n	n	x	x	x
COCC(=O)Nc1nnc(-c2ccc(C(C)(C)C)cc2)s1	n	n	144	n	n	n	n	n	n
CCN(CC(=O)Nc1c(F)cccc1F)C(=O)C1CCN(C(=O)c2ccc(F)cc2)CC1	n	x	x	n	x	n	x	x	x
COc1ccc(CNC(=O)C2CCCN(S(=O)(=O)c3ccc4c(c3)C(C)(C)C(=O)N4C)C2)cc1 (centres undefined)	n	0.0[inhibitor]	2.0[inhibitor]	n	n	n	n	n	n
Cc1cc(C(=O)c2ccc(Cl)cc2)c(NC(=O)CCl)s1	n	n	135	n	n	n	n	n	n
CCN1CCN(c2cc(C)c3cc(NC(=S)N4CCN(c5ccccc5F)CC4)ccc3n2)CC1	n	148	n	n	n	n	n	n	n
COc1ccccc1N(CC(=O)NCCSc1ccccc1)S(C)(=O)=O	n	n	n	n	n	n	x	x	x
O=C(CCCCn1cnc2c(=S)nc[nH]c21)Nc1ccc(C(=O)O)c(O)c1	n	x	x	x	x	x	x	x	x
C[C@H](NC(=O)c1ccco1)C(=O)N1CCN(c2ccc(C(F)(F)F)cn2)CC1	n	x	x	n	x	n	x	x	x
CCN(CC)CCN(C(=O)c1ccc(S(=O)(=O)N2CCCCC2)cc1)c1nc2cc3c(cc2s1)OCO3	n	n	132	n	n	n	n	n	n
CC1(OC(=O)C2CCCC2)C(=O)C=C2C=C(c3ccsc3)N(C3CCCCC3)C=C2C1=O (centres undefined)	n	n	80[inhibitor]	n	n	n	n	n	n
CC(=O)Nc1ccc(/C(C)=N/NS(=O)(=O)c2ccccc2)cc1	x	n	128	n	n	n	n	n	n
CN1CCC(N(C)C(=O)c2ccccc2F)CC1	n	n	n	n	n	n	x	x	x
CC(=O)c1coc2c1cc(O)c1ccccc12	n	n	n	n	n	n	x	x	x
COc1c(Cl)cccc1-c1cn2ccc(C)cc2n1	n	n	n	n	n	n	x	x	x
CCOC(=O)c1c(-c2ccccc2)oc2ccc(OCC(=O)NNC(=O)CCC(=O)O)cc12	n	9.0[inhibitor]	5.0[inhibitor]	n	n	n	n	n	n
SMILES	UCH37 DUB inh	MEKK2wt PB1 HTS	MEKK3 PB1 HTS	Apaf1 inhib	MEKK2mut PB1 HTS	UBC13 polyUb	MEKK2wt confirm	MEKK2mut confirm	MEKK3 confirm
Cc1ccc(C(C(=O)NC2CCCC2)N(Cc2ccc(F)cc2)C(=O)c2csnn2)o1 (centres undefined)	n	3.0[inhibitor]	3.0[inhibitor]	n	n	n	n	n	n
O=C(NCCOC(=O)C1COc2ccccc2O1)C1COc2ccccc2O1 (centres undefined)	n	n	n	n	n	n	x	x	x
COC(=O)Cn1c(N2CCCC2)nc2c1c(=O)n(C)c(=O)n2C	n	n	n	n	30.0	n	n	n	n
CC1(C)Cc2ccccc2C(COc2ccccc2)=N1	x	n	n	n	n	n	x	x	x
CCc1cc2ccc(OC)cc2nc1SCC(=O)NNC(C)=O	n	n	135	n	n	n	n	n	n
COc1ccccc1-c1ccc(SCc2ccccc2)nn1	n	n	73[inhibitor]	n	n	n	n	n	n
CC(=O)Nc1ccccc1NC(=O)c1cccc2ccccc12	n	n	n	n	n	n	x	x	x
Cc1ccc(S(=O)(=O)n2c3ccc(Cl)cc3c3nc(C)sc32)cc1	n	n	150	x	n	x	n	n	n
O=C(N/N=C/c1ccc(OC(=O)c2ccccc2)cc1)c1cccc(O)c1	x	n	137	n	n	n	n	n	n
CC(=O)c1ccc(NC(=O)COC(=O)CCN2C(=O)c3cccc([N+](=O)[O-])c3C2=O)cc1	n	n	n	n	n	n	x	x	x
O=C(/N=C1/c2ccccc2CN1c1ccccc1)Nc1ccccc1	x	n	138	n	n	n	n	n	n
Cc1cc(C)cc(OCC(=O)Nc2ccccc2C(=O)N2CCOCC2)c1	x	n	n	n	n	n	x	x	x
c1ccc(CN2CCC(Nc3nc(-c4cccs4)nc4ccccc34)CC2)cc1	x	188	n	n	n	n	n	n	n
O=C1NCN(c2ccccc2)C12CCN(CCCC(c1ccc(F)cc1)c1ccc(F)cc1)CC2	n	207	n	55	25	n	n	n	n
